# PDI inh: inhibitors of human PDI, primary screen, biochemical, turbidity, single point, plate reader; PDI insulin aggregation turbidity, A650, 90 min; inhibition, % at 10 µM; 350,000 compounds, 0.052% hits; AID 588391, 2011;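 active means mean inhibition across replicates of 30% or more, whatever share of single replicates reach that level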
# ERp5 inh: inhibitors of ERp5-driven insulin aggregation, primary screen, biochemical, turbidity, absorbance 650 nm, single point. Protein disulfide-isomerase A6 (Homo sapiens), Q15084. 90 min. inhibition, % at 9.99 µM. 350,000 compounds, 0.05% hits. AID 651711, 2012;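 active means mean replicate inhibition above about 25%, with every replicate also reaching it, limit read from the data, passing the limit was not always enough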
# Target sequence (Q15084 whole entry, looked up): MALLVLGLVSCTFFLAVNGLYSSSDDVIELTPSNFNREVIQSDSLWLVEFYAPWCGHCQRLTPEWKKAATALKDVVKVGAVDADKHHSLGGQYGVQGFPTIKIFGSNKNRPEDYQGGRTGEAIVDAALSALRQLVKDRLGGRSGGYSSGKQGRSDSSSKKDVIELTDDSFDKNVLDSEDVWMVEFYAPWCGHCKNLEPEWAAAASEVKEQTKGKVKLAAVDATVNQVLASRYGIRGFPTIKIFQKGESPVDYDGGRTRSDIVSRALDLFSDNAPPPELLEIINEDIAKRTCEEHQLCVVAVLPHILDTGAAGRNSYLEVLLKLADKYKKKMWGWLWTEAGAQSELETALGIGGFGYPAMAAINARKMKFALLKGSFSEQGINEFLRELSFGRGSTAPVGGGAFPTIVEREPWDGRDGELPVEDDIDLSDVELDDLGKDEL
# INS-1E GSIS act: GLuc luminescence reporter in INS-1E cells, primary screen for activators of glucose-dependent secretion of insulin; 370,000 compounds, 0.61% hits; activation, % at 16.6 µM; AID 743287, 2014; INS-1E GLuc reporter insulin secretion, 2-3 h;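 active means lowest replicate activation of at least 40%, so every replicate reaches that level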
# Env fusion inh: inhibitors of HIV-1 Env-driven cell-cell fusion, primary screen, HeLa-JRFL effector, CEM21 target cells, luciferase; inhibition, % at 12.3 µM; 360,000 compounds, 1.1% hits; AID 651610, 2012;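 active means mean replicate inhibition score of at least 50 and every replicate individually at or above 50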
# FN deposit inh: inhibitors of fibronectin matrix deposition, primary screen, AH1F cells, Alexa488-fibronectin fluorescence, plate reader | 350,000 compounds, 0.086% hits | AH1F fibroblasts, overnight | inhibition, % at 12.6 µM;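 active means mean inhibition across replicates of 30% or more, regardless of how many single replicates reach that level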
#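 Assay system: AH1F fibroblasts assembling fluorescent fibronectin matrix; Amount: 10000 AH1F cells per well; Buffer or medium: DMEM, 2% serum; Probe or stimulus: Alexa488-fibronectin, 24 nM final in well; Doses: single compound dose, delivered by pin transfer; Incubation: 1 h adhesion, overnight exposure; Measured by: fluorescence 485/525 nm; Read-out: fibronectin deposition inhibition.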
# A number is an active result; – = inactive; · = not tested or not shown; [ ] = remark or other dose. Shown are actives, neighbours in structure and some others; about 1.4% of the full set was active somewhere.
SMILES,PDI inh,ERp5 inh,INS-1E GSIS act,Env fusion inh,FN deposit inh
O=C(C[C@H]1CC[C@H]2[C@@H](COC[C@H](O)CN2C(=O)Nc2ccc(Cl)c(Cl)c2)O1)NCc1ccncc1,·,–,–,70.4[16.7 µM],–
CCOC(=O)c1c(C)c(C(=O)N2CCN(c3cccc(Cl)c3)CC2)c(C)n1C,–,·,–,57.3,–
CN(C)c1ccc(/C=C(\NC(=O)c2ccccc2)C(=O)NCCN2CCOCC2)cc1,–,–,41,–,–
CC[C@@]1(C(=O)OC)N[C@H](CN(C)C(=O)c2ccc(C(C)(C)C)cc2)[C@@H]2C(=O)N(Cc3ccccc3)C(=O)[C@@H]21,–,–,–,79,–
Cc1onc(-c2c(F)cccc2Cl)c1C(=O)OCC(=O)NC(c1ccccc1)c1ccccc1,–,·,–,93,·
COc1cc(/C=C2\CC/C(=C\c3cc(OC)c(OC)c(OC)c3)C2=O)cc(OC)c1OC,–,–,–,–,·
COCCNc1nc2cc(-c3ccc(F)cc3)sc2c(=O)n1C,–,–,–,–,·
O=C(C[C@H]1C[C@@H]2c3cc(NC(=O)C4CCC4)ccc3O[C@@H]2[C@@H](CO)O1)NCc1cc(F)ccc1F,·,–,–,–,–
COc1cc(/C=C2\CC/C(=C\c3cc(OC)c(O)c(OC)c3)C2=O)cc(OC)c1O,–,–,·,76.7,–
CC(C)(C)c1ccc(C(=O)CCCSC2=C(C#N)C(c3ccco3)C3=C(CCCC3=O)N2)cc1 (stereo not given),–,·,·,79.0,–
CC(C)NC(=O)N[C@@H]1C=C[C@@H](CC(=O)O)O[C@@H]1CO,·,–,–,–,–
COc1ccc(NC(=O)Nc2ccc3c(c2)C(=O)N([C@H](C)CO)C[C@@H](C)[C@H](CN(C)C(=O)CCCN(C)C)OCCCC[C@@H](C)O3)cc1,·,–,–,–,·
COc1ccccc1CN(Cc1nc2ccccc2c(=O)[nH]1)S(=O)(=O)c1ccc2ccccc2c1,–,·,–,98,–
O=C(NCC[C@@H]1CC[C@@H](NC(=O)C2CCC2)[C@H](CO)O1)c1cnccn1,·,–,–,–,·
Cc1nn(C)c(C)c1CCC(=O)N1CCCC(C(=O)c2cccc(OC(C)C)c2)C1 (stereo not given),–,–,–,–,–
COc1ccc(C(C)=O)cc1CC1(C)C(=O)Nc2ccc(-c3ccccc3OC)cc21 (stereo not given),–,–,–,70.3,–
Cc1nnc(SCC(=O)Nc2sc3c(c2C(=O)c2ccccc2)CCCC3)s1,–,·,–,57.4,–
O=C1c2ccccc2C(=O)N1CC(=O)N1c2ccccc2CCc2ccccc21,–,·,·,–,–
CCOC(=O)c1ccccc1NC(=O)CN(c1ccccc1OC)S(C)(=O)=O,–,·,62,–,–
Cc1cccc(NC(=O)CN2C(=O)S/C(=C\C(=O)Nc3ccc(Cl)cc3)C2=O)c1,–,·,199,–,–
COc1ccccc1N(CC(=O)N(CC(C)C)CC(C)C)S(=O)(=O)c1cccs1,–,–,–,–,32
CCCNC(=O)C[C@H]1CC[C@@H]2[C@H](COC[C@H](O)CN2C(=O)Nc2cccc(Cl)c2)O1,·,–,–,·,–
CCCCc1c(-c2ccccc2OC)ncn1CCc1ccccc1,·,–,46.2,–,–
O=S(=O)(c1ccc2c(c1)OCCO2)N1CCC(c2nc3ccccc3[nH]2)CC1,–,·,–,–,–
COc1ccc(-c2nc(C3CCCCC3)c3cc(OC)ccc3n2)cc1,–,–,–,–,–

# High-throughput results as filed in PubChem.
